The source of these data is ChEMBL document CHEMBL3525903 (Drug Metab Dispos, 2013).

The nature of series [1]: Drug uptake in human intestine at 5 mg, po. The class given is ADME, tissue-based. To be noted: in vivo.
The target of series [2] is ATP-binding cassette sub-family C member 2 (Homo sapiens, UniProt Q92887). The series is described as follows: Inhibition of human MRP2 expressed in MDCK2 cells assessed as reduction of [3H]E217betaG substrate transport up to 100 uM by liquid scintillation counting. Format: ADME, cell-based. To be noted: mdck-ii. The procedure, abridged:
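Membrane vesicles made from MDCKII cells expressing BCRP or MRP2, and from parental cells (1 μg/μL protein). Run in Tris-sucrose buffer, pH 7.4, with 10 mM MgCl2, creatine phosphokinase and ATP, or AMP as control. Substrates: 0.035 μM [3H]E-sul for BCRP, 2 min; 0.033 μM [3H]E217βG for MRP2, 5 min; both at 37 °C. Stopped ice-cold, filtered, and counted by scintillation.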

Series [3] addresses T1, Solute carrier family 22 member 6 (Homo sapiens, UniProt Q4U2R8).
T1 sequence (Q4U2R8 whole entry): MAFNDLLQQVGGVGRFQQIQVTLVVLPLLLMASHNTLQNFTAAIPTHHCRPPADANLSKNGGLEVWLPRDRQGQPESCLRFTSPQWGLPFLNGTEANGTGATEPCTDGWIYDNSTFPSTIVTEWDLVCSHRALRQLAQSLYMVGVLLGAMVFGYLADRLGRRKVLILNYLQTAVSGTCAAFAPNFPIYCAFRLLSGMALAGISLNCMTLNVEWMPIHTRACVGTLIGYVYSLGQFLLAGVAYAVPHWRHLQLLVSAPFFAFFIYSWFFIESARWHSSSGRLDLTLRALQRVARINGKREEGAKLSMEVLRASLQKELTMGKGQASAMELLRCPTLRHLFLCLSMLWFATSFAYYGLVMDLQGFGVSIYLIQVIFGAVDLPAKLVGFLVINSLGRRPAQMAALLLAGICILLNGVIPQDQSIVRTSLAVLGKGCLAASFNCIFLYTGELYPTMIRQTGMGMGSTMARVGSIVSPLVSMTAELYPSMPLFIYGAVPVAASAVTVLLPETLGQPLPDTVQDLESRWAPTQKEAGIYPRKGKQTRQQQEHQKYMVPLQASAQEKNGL
The series is described as follows: Inhibition of OAT1 (unknown origin) expressed in HEK293 cells assessed as reduction of [3H]PAH substrate uptake at 100 uM by liquid scintillation counting. The class given is ADME, cell-based. To be noted: hek293, 100 µM. The procedure, abridged:
(§1)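 HEK293 cells transiently transfected with OAT, OATP or OCT plasmid (FuGENE6; 24 h, then 24 h more with sodium butyrate), or stable OCTN1/OCTN2 lines; vector-transfected cells as control. Washed, preincubated 15–60 min at 37 °C in modified Krebs-Henseleit/25 mM HEPES buffer. Uptake of radiolabelled substrate, 100 µM inhibitor. Cells lysed in NaOH and counted by scintillation; counts normalised to medium radioactivity and Lowry protein; vector uptake subtracted.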

The nature of series [4]: Inhibition of human P-glycoprotein expressed in pig LLC-PK1 cells assessed as reduction of [3H]digoxin substrate transport from basolateral to apical side by liquid scintillation counting. The class given is ADME, cell-based.
Series [5] is described as follows: Protein binding in plasma (unknown origin). Format: ADME, cell-free. To be noted: read-out: PPB (converted).
For series [6], the system named is P-glycoprotein. The series is described as follows: Permeability assessed as human P-glycoprotein-mediated transport across apical to basolateral side expressed in pig LLC-PK1 cells by Transwell experiment/liquid scintillation counting. The class given is ADME, cell-based.
For the next series, the target named is T2, OCTN2 (Homo sapiens, UniProt O76082).
T2 sequence (O76082 whole entry): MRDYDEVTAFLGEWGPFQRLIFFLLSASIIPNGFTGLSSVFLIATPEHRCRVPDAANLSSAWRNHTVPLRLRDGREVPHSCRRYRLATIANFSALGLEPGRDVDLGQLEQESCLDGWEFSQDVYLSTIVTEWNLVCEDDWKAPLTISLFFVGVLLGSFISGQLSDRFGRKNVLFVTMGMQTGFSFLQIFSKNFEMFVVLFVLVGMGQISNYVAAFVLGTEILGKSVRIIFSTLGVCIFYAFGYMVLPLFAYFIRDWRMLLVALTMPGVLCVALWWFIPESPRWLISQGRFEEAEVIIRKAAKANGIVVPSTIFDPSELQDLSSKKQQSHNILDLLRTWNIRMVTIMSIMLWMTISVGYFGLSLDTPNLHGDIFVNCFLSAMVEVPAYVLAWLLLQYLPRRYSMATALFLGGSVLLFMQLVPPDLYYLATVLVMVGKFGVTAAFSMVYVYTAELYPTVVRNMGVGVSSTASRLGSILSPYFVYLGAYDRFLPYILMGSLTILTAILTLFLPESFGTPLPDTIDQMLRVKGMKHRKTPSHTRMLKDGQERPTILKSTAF
Put plainly: Inhibition of OCTN2 (unknown origin) expressed in HEK293 cells assessed as reduction of [3H]carnitine substrate uptake at 100 uM by liquid scintillation counting. Format: cell-based. To be noted: HEK293 cells expressing OCTN2, probe [3H]carnitine. The essentials: as §1

Series [7] in a line: Maximal inhibition of human P-glycoprotein expressed in pig LLC-PK1 cells assessed as reduction of [3H]digoxin substrate transport at 100 uM by liquid scintillation counting. To be noted: llc-pk1, 100 µM. The class given is ADME, cell-based. The procedure, abridged: (§2)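 P-gp-expressing and parental LLC-PK1 monolayers were grown on transwell inserts for 6–7 days to confluence and switched to serum-free M199 1 h before assay. [3H]digoxin was given apical-to-basal or basal-to-apical, with inhibitor in both chambers, at 37 °C, solvent ≤0.5%. Receiver samples were scintillation-counted and Papp taken from the linear phase. Results are % of control BtoA transport, mean ± S.D., n≥3.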

A short description of series [8]: Inhibition of human P-glycoprotein expressed in pig LLC-PK1 cells assessed as reduction of [3H]digoxin substrate transport by liquid scintillation counting. The class given is ADME, cell-based. The procedure, abridged:
as §2

Series [9] concerns P-glycoprotein. Put plainly: Permeability assessed as human P-glycoprotein-mediated of transport of basolateral to apical side expressed in pig LLC-PK1 cells by Transwell experiment/liquid scintillation counting. Format: ADME, cell-based.
For series [10], the system named is P-glycoprotein. Put plainly: Permeability assessed as human P-glycoprotein-mediated transport across apical to basolateral side expressed in pig LLC-PK1 cells at 500 uM by liquid scintillation counting. The class given is ADME, cell-based.
The subject of series [11] is P-glycoprotein. Put plainly: Permeability assessed as human P-glycoprotein-mediated transport of basolateral to apical side in pig LLC-PK1 cells by measuring nontransporter-related passive membrane permeability by Transwell experiment/liquid scintillation counting. The class given is ADME, cell-based. To be noted: read-out: permeability.
For series [12], the system named is P-glycoprotein. Put plainly: Permeability assessed as human P-glycoprotein-mediated transport across basolateral to apical side expressed in pig LLC-PK1 cells at 500 uM by liquid scintillation counting. Format: ADME, cell-based.

ATP-binding cassette sub-family C member 2, sequence (Q92887 whole entry): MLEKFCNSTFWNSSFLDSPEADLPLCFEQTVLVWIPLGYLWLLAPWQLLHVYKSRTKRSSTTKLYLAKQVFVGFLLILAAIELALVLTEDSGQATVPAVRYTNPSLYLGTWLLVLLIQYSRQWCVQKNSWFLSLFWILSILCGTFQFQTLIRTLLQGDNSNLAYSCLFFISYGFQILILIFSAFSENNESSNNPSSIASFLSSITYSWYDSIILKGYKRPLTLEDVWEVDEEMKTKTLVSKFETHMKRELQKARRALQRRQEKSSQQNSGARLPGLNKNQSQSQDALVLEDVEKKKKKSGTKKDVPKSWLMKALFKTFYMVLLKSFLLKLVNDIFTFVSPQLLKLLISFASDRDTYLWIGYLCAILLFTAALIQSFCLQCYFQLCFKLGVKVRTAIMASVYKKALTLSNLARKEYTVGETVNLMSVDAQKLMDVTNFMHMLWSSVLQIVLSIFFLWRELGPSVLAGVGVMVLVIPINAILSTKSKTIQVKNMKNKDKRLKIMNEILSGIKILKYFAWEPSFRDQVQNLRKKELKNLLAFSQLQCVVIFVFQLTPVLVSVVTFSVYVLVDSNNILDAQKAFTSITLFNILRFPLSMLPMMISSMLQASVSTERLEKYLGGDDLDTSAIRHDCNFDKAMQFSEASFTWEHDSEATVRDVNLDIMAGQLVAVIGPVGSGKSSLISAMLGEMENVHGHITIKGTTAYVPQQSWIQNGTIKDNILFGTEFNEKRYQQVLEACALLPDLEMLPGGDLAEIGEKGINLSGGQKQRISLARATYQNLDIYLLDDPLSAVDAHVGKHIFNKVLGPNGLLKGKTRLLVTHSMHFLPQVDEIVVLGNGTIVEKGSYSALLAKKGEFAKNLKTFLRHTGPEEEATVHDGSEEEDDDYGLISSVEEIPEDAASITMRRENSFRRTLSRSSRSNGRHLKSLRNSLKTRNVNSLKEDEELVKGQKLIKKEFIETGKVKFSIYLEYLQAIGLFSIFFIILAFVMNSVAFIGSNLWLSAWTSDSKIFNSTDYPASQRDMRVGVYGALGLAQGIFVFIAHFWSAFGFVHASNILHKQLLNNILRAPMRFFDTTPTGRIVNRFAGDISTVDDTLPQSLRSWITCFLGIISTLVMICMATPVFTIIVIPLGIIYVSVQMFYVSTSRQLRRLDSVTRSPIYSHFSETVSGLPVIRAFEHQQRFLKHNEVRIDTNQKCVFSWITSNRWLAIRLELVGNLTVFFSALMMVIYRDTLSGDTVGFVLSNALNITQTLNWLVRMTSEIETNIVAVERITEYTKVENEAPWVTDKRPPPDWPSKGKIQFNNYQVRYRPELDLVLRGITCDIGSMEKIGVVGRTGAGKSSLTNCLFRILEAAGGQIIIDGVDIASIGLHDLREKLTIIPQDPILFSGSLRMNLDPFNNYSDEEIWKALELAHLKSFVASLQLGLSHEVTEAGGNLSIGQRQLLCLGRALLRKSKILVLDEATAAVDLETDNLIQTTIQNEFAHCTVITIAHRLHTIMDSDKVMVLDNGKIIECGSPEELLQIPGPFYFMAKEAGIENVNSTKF

One may read the IC50 as the midpoint of a concentration-inhibition curve. As usually defined, the Km is the substrate concentration at which the rate is half of its maximum. By inhibition is commonly meant the drop in the measured response relative to a control, in per cent. Broadly, the Papp A→B is the apparent permeability from the apical to the basolateral side of a cell layer. Take `CC#CCn1c(N2CCC[C@@H](N)C2)nc2c1c(=O)n(Cc1nc(C)c3ccccc3n1)c(=O)n2C` [LINAGLIPTIN]: the Drug uptake in series [1] came out at 42.3 µM. Also, the “inhibition (INH)” value in series [2] is “Not Active”; in series [3], 1.07%; in series [7] it was “Active”; in series [8] it was “Dose-dependent effect”. The IC50 in series [4] was 66.1 µM. Further, the fraction unbound in series [5] is 0.2. For the same compound, the Km amounted to 220 µM with P-glycoprotein [6] and 154 µM in the series with P-glycoprotein [9]. Also, the inhibition at 100 µM at OCTN2 is 15.5%. Also, the Papp A→B at 500 µM in the series on P-glycoprotein [10] is 26.7 ×10⁻⁶ cm/s. In the series on P-glycoprotein [11], the Papp B→A amounted to 14.7 ×10⁻⁶ cm/s. Also, in the series on P-glycoprotein [12], the Papp B→A at 500 µM turned out to be 15.7 ×10⁻⁶ cm/s.
